# pIC50: −log10 of the molar value. The source made the active and inactive calls. The calls are words filed in the database; no cut-off is given here.
# Legend:
# [1] = Inhibition of tubulin polymerization at 10 uM
# Outline: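 Tubulin added in PIPES pH 6.9 buffer with EGTA, MgCl2, 5% glycerol; compound at 10 µM final from DMSO. After 10 min on ice, GTP added, then polymerization followed by absorbance at 340 nm for 30 min at 37 °C. Paclitaxel and nocodazole at 10 µM final as controls.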
# MCF7 [2] = experiment: Antiproliferative activity against human MCF7 cells after 72 hrs by crystal violet biomass reduction assay; format: functional, cell-based; settings: MCF7, 72 h
# Outline: (§1)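 Cells grown in α-MEM with 5% FBS at 37 °C, 5% CO2; 2,500 cells/well allowed 24 h before compound in DMSO, triplicates, ≥5 concentrations, 72 h exposure. Biomass read by crystal violet staining, Triton X-100 elution, OD 595 nm. IC50 from dose-response as 50% reduction in net cell mass versus vehicle, corrected with no-cell background.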
# U-937 = experiment: Antiproliferative activity against human U937 cells by sulforhodamine B assay; format: functional, cell-based
# Outline: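 U-937 cells in RPMI-1640 with 10% FBS and 1% Pen-Strep; 4 x 10^4 cells/well, compound in DMSO, replicates of 5, 72 h at 37 °C, 5% CO2. Fixed with cold TCA overnight at 4 °C. Stained 30 min with 0.057% SRB in 1% acetic acid; bound dye released in 10 mM Tris base, A510 read. Vehicle and cell-free wells set 100%/0% biomass; IC50 from logistic fit.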
# [3] = tested on: Mycobacterium tuberculosis; experiment: Antimycobacterial activity against Mycobacterium tuberculosis H37Rv; format: functional
# HeLa [4] = experiment: Cell cycle arrest in human HeLa cells assessed as accumulation at G2/M cells at 5 uM after 18 hrs by flow cytometry; format: functional
# Outline: (§2)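 HeLa in RPMI-1640 with 10% FBS, Pen-Strep; 8 x 10^5 cells in 4 mL dosed at 5 µM (0.05% DMSO final) for 18 h, triplicate. Harvested cells fixed in 70% ice-cold ethanol 1 h at -20 °C, RNase A treated 2 h, propidium iodide 50 µg/mL stained. DNA content by flow cytometry, 20,000 events, single cells gated on PI width vs area.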
# HeLa [5] = experiment: Cell cycle arrest in human HeLa cells assessed as accumulation at G1 phase at 5 uM after 18 hrs by flow cytometry; format: functional; outline: as §2
# HeLa [6] = experiment: Cell cycle arrest in human HeLa cells assessed as accumulation at G2 phase at 5 uM after 18 hrs by flow cytometry; format: functional; outline: as §2
# HeLa [7] = experiment: Cell cycle arrest in human HeLa cells assessed as accumulation at S phase at 5 uM after 18 hrs by flow cytometry; format: functional; outline: as §2
# HeLa [8] = experiment: Cell cycle arrest in human HeLa cells assessed as accumulation at G2/G1 phase at 5 uM after 18 hrs by flow cytometry; format: functional; outline: as §2
# MCF7 [9] = experiment: Antiproliferative activity against human MCF7 cells by crystal violet biomass reduction assay; format: functional, cell-based; settings: TDE = time-dependent effect; outline: as §1
# HeLa [10] = experiment: Change in cellular morphology of human HeLa cells assessed as DNA condensation at 5 uM after 18 hrs using propidium-iodide staining by confocal microscopy; format: functional, cell-based
# Outline: (§3)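 HeLa attached 3 h on cover slips, then 18 h with DMSO vehicle or 5 µM compound (0.05% DMSO final). Brief microtubule stabilizing buffer (PIPES pH 6.8), 0.5% glutaraldehyde fixation 10 min, NaBH4 quench, blocking; FITC anti-α-tubulin (1:50) with RNase A 2.5 h, then propidium iodide 50 µg/mL 15 min. Imaged by confocal microscopy.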
# HeLa [11] = experiment: Change in cellular morphology of human HeLa cells assessed as microtubule disruption at 5 uM after 18 hrs using FITC-conjugated alpha-tubulin antibody by confocal microscopy; format: functional, cell-based; outline: as §3
# HeLa [12] = experiment: Cell cycle arrest in human HeLa cells assessed as accumulation at M phase at 5 uM after 18 hrs by flow cytometry; format: functional, cell-based; outline: as §2
# HeLa [13] = experiment: Change in cellular morphology of human HeLa cells assessed as interference in microtubule formation at 5 uM after 18 hrs by confocal microscopy; format: functional, cell-based; outline: as §3
SMILES,inhibition [1],pIC50 (MCF7 [2]),pIC50 (U-937),MIC [3],also measured
CC(=O)O[C@H]1C(=O)[C@@]2(C)[C@H]([C@H](OC(=O)c3ccccc3)[C@]3(O)C[C@H](OC(=O)[C@H](O)[C@@H](NC(=O)c4ccccc4)c4ccccc4)C(C)=C1C3(C)C)[C@]1(OC(C)=O)CO[C@@H]1C[C@@H]2O,inactive,–,–,–,–
COC(=O)Nc1nc2cc(C(=O)c3cccs3)ccc2[nH]1,Active,–,–,–,–
COc1cc2c(c(OC)c1OC)-c1ccc(OC)c(=O)cc1[C@@H](NC(C)=O)CC2 [COLCHICINE],–,7.87,8.10,–,–
O=C(OCc1ccccc1)[C@H]1COC(c2ccccc2OCc2ccccc2)=N1,–,< 4.70,–,4.2 µM,–
COc1ccc(C2=NC(C(=O)Nc3ccccc3O)CO2)cc1 (configuration not stated),–,< 4.70,–,13 µM,–
CC(=O)NCc1cn(Cc2cccc(Oc3ccccc3)c2)nn1,–,5.19,4.55,–,Activity (HeLa [4]): inactive; Activity (HeLa [5]): 53.85%; Activity (HeLa [6]): 17.26%; Activity (HeLa [7]): 24.94%; Activity (HeLa [8]): 1.87%
O=C(NCc1cn(Cc2cccc(Oc3ccccc3)c2)nn1)c1ccccc1,–,6.61,–,–,–
CCCCCCCCCCCCCCCC(=O)N(O)CCCC[C@H](NC(=O)[C@H]1COC(c2ccccc2O)=N1)C(=O)O[C@@H](C)CC(=O)N[C@H]1CCCCN(O)C1=O,–,–,–,3.9 µM,–
O=C(NCc1cn(Cc2cccc(Oc3ccccc3)c2)nn1)c1ccccn1,Active,7.34,6.24,–,Activity (HeLa [4]): >90%; Activity (MCF7 [9]): tde; Activity (HeLa [5]): 0.86%; Activity (HeLa [6]): 90.72%; Activity (HeLa [7]): 7.59%; Activity (HeLa [8]): 2%; Activity (HeLa [10]): Active; Activity (HeLa [11]): Active; Activity (HeLa [12]): Active; Activity (HeLa [13]): Active
COc1cc2c(cc1O)CC[C@@H]1[C@@H]2CC[C@]2(C)[C@@H](O)CC[C@@H]12 [2-METHOXYESTRADIOL],–,6.07,5.54,–,–
